The source of these data is PubChem BioAssay.

Molecules are shown by their SMILES. The source made the active and inactive calls.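 How the source made its calls, unless noted: active means viability loss from added drug above about 55%, and viability with drug at most 40%, in both replicates (limit read from the data, passing the limit was not always enough); inconclusive means both conditions met in only one replicate; inactive means neither replicate meets both conditions.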

Test [1] in a line: SK-BR-3 cell growth inhibitors, pilot screen, 24 h, human (AID 572;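 active means viability at or below 10% of carrier control in both of two separate runs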;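 further: compound exposure lasted between 18 and 24 h rather than exactly 24 h; 100% = carrier-treated control wells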). Particulars: SK-BR-3 viability, CellTiter-Glo luminescence, at 10 µM, stronger effect = lower value.
Test [2] can be described thus: HUVEC growth inhibition – cell-based, human, primary screen (AID 575;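 active means viability at or below 30% in both replicate assays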;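 further: 100% = median of untreated cell wells with 0.1% DMSO on each plate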). Particulars: HUVEC proliferation, CellTiter-Glo luminescence, 72 h; at 10 µM; stronger effect = lower value. In short, it runs like this:
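Test system: HUVEC primary cells. Quantity: 1250 endothelial cells in each well. Dosing: single-point 10 µM, DMSO 0.1% final. Incubation: 72 h treatment at 37 °C. Measured by: CTG luminescence. Control set: DMSO cell controls and MePR drug controls. Plate: collagen-coated 384-well format.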

Test [3] can be described thus: growth inhibitors of H69AR lung tumor, primary screen, human, duplicate replicates (AID 580;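 active means viability at or under a set limit in both replicates, limit being median viability minus 3 SD, cut at about 48% in these data, passing the limit was not always enough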;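 further: 100% = mean luminescence of untreated wells and 0% = no signal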). Particulars: H69AR lung tumor cells viability, ATP luminescence, 72 h; at 10 µM; stronger effect = lower value.
Test [4] is described as follows: reversal of MRP1-mediated doxorubicin resistance, pilot screen, H69AR cells, doxorubicin co-treatment (AID 601). Particulars: CellTiter-Glo, 72 h, at 10 µM; for differential viability (reversal): stronger effect = higher value.
Test [5] is described as follows: 384-well plate pilot, post-Golgi transport modulator project, inhibition of yeast transport mutant growth (AID 636; in the data active means inhibition above about 31%). Particulars: absorbance 615 nm, about 18 h, stronger effect = higher value.
Test [6] can be described thus: growth suppression of yeast trafficking mutant, preliminary HTS, modulators of trafficking downstream of Golgi apparatus project, 1536-format plate, OD 615 nm (AID 637; in the data active means inhibition above about 30%). Particulars: yeast transport mutant growth, absorbance 615 nm, 18 h; stronger effect = higher value.
[7] abbreviates: H69AR cells + 2 uM doxorubicin, measured here: viability with 2 uM doxorubicin, stronger effect = lower value.
[8] abbreviates: H69AR cells, compound alone cytotoxicity.

Turning to `C=CCn1c(SCC(=O)Nc2ccccc2OC)nnc1-c1ccccn1`, the viability in test [1] was 84% (inactive); in test [2], 92.4% (inactive); in test [3], 27.6% (active); in test [4] (setting [7]), 65.9%; in test [4] (setting [8]), 27.6%. In test [4] (H69AR cells + 2 uM doxorubicin), the differential viability (reversal) is -38.3% (inactive). The inhibition in test [5] is -3.78% (inactive); in test [6], -4.36% (inactive).

In the case of `CCOC(=O)Cc1csc(NC(=O)c2cccc(OC)c2)n1`, the viability in test [1] is 75% (inactive); in test [2], 104% (inactive); in test [3] it was 103% (inactive); in test [4] (setting [7]) it was 102%; in test [4] (setting [8]), 103%. Further, in test [4] (H69AR cells + 2 uM doxorubicin), the differential viability (reversal) was 0.32% (inactive). Besides, the values for the inhibition in test [5] and in test [6] were -5.75% (inactive) and -5.64% (inactive), respectively.

`Cc1cc(NCC2CCCO2)n2c(nc3ccccc32)c1C#N` (configuration not stated): the viability was 79% (inactive) in test [1]; 81.2% (inactive) in test [2]; 71% (inactive) in test [3]; 32.1% in test [4] (setting [7]); 71% in test [4] (setting [8]). In addition, in test [4] (H69AR cells + 2 uM doxorubicin), the differential viability (reversal) was 38.9% (inactive). The inhibition was -6.44% (inactive) in test [5] and 1.61% (inactive) in test [6].

As for `O=C1C2CCCN2C(c2ccccc2)N1c1ccc(Cl)cc1` (configuration not stated), the viability in test [1] is 110% (inactive); in test [2], 79.1% (inactive); in test [3], 104% (inactive); in test [4] (setting [7]) it was 85.2%; in test [4] (setting [8]), 104%. Also, the differential viability (reversal) in test [4] (H69AR cells + 2 uM doxorubicin) is 19% (inactive). For the same compound, the inhibition in test [5] was -4.67% (inactive); in test [6], -5.82% (inactive).

`CCn1cc(C(=O)O)c(=O)c2cc(F)c(N3CCNCC3)cc21`: the viability is 105% (inactive) in test [1]; 91.1% (inactive) in test [2]; 92.1% (inactive) in test [3]; 88.9% in test [4] (setting [7]); 92.1% in test [4] (setting [8]). Besides, in test [4] (H69AR cells + 2 uM doxorubicin), the differential viability (reversal) was 3.17% (inactive). For the same compound, the inhibition in test [5] was -3.77% (inactive); in test [6], 7.83% (inactive).

For `C=CCOC(=O)C1=C(C)NC(=O)NC1c1cn(-c2ccccc2)nc1-c1cccs1` (configuration not stated), the viability in test [1] was 119% (inactive); in test [2], 81.9% (inactive); in test [3] it was 91% (inactive); in test [4] (setting [7]), 94.7%; in test [4] (setting [8]), 91%. Also, the differential viability (reversal) in test [4] (H69AR cells + 2 uM doxorubicin) was -3.71% (inactive). For the same compound, the values for the inhibition in test [5] and in test [6] were -6.49% (inactive) and 1.09% (inactive), respectively.

In the case of `O=C(CSc1nnc(-c2ccco2)n1-c1ccccc1)N1CCN(C(=O)c2ccco2)CC1`, the viability is 137% (inactive) in test [1]; 80.3% (inactive) in test [2]; 84.4% (inactive) in test [3]; 85.9% in test [4] (setting [7]); 84.4% in test [4] (setting [8]). Further, the differential viability (reversal) in test [4] (H69AR cells + 2 uM doxorubicin) was -1.54% (inactive). The figures for the inhibition in test [5] and in test [6] were -1.17% (inactive) and -0.82% (inactive), respectively.

Consider `CCOC(=O)C1CSc2[nH]c(=O)sc2C1c1ccccc1` (configuration not stated), for which the viability in test [1] is 100% (inactive); in test [2], 117% (inactive); in test [3], 93.2% (inactive); in test [4] (setting [7]) it was 103%; in test [4] (setting [8]), 93.2%. In addition, the differential viability (reversal) in test [4] (H69AR cells + 2 uM doxorubicin) is -9.41% (inactive). Besides, the inhibition in test [5] is 0.95% (inactive); in test [6], -2% (inactive).

Turning to `c1ccc(OCCCn2nnc(-c3ccncc3)n2)cc1`, the viability in test [1] was 109% (inactive); in test [2], 108% (inactive); in test [3] it was 95.8% (inactive); in test [4] (setting [7]) it was 96.8%; in test [4] (setting [8]), 95.8%. In test [4] (H69AR cells + 2 uM doxorubicin), the differential viability (reversal) was -1.02% (inactive). Besides, the figures for the inhibition in test [5] and in test [6] were -5.21% (inactive) and 4.73% (inactive), respectively.

As for `CC(O)c1cc2c(cc1NC(=O)c1cnn3c1NC(c1ccco1)CC3C(F)(F)F)OCO2` (configuration not stated), the viability in test [1] is 93% (inactive); in test [2], 97.2% (inactive); in test [3], 86.3% (inactive); in test [4] (setting [7]), 85.9%; in test [4] (setting [8]), 86.3%. In addition, the differential viability (reversal) in test [4] (H69AR cells + 2 uM doxorubicin) was 0.405% (inactive). Moreover, the inhibition in test [5] was 0.65% (inactive); in test [6], -1.97% (inactive).

Take `CC(=O)Nc1c(I)c(NC(C)=O)c(I)c(C(=O)O)c1I`: the viability was 89% (inactive) in test [1]; 98.4% (inactive) in test [2]; 103% (inactive) in test [3]; 102% in test [4] (setting [7]); 103% in test [4] (setting [8]). The differential viability (reversal) in test [4] (H69AR cells + 2 uM doxorubicin) was 1.03% (inactive). In addition, the inhibition in test [5] was -0.13% (inactive); in test [6] it was -3% (inactive).

For `O=C(Nc1ccccc1C(=O)O)c1cccc(NC(=O)c2ccc(Br)o2)c1`, the viability in test [1] is 91% (inactive); in test [2], 80% (inactive); in test [3], 102% (inactive); in test [4] (setting [7]), 94.4%; in test [4] (setting [8]) it was 102%. Besides, the differential viability (reversal) in test [4] (H69AR cells + 2 uM doxorubicin) is 7.51% (inactive). Moreover, the inhibition in test [5] is -10.8% (inactive); in test [6] it was -1.82% (inactive).

In the case of `CC(=O)NCCCCCCNC(C)=O`, the viability was 125% (inactive) in test [1]; 100% (inactive) in test [2]; 94.5% (inactive) in test [3]; 88.9% in test [4] (setting [7]); 94.5% in test [4] (setting [8]). Also, the differential viability (reversal) in test [4] (H69AR cells + 2 uM doxorubicin) was 5.61% (inactive). Further, the inhibition is 4.94% (inactive) in test [5] and -1.17% (inactive) in test [6].

Consider `Cc1ccc(S(=O)(=O)N2CCN(C(=O)CSc3nc4ccccc4c(=O)[nH]3)CC2)c(C)c1`, for which the viability in test [1] was 99% (inactive); in test [2], 77.4% (inactive); in test [3], 85.1% (inactive); in test [4] (setting [7]), 68.2%; in test [4] (setting [8]) it was 85.1%. In addition, the differential viability (reversal) in test [4] (H69AR cells + 2 uM doxorubicin) was 16.8% (inactive). In addition, the results for the inhibition in test [5] and in test [6] were -6.53% (inactive) and -3.64% (inactive), respectively.

On to `Cc1cc(C)nc(-n2nc(C)cc2NC(=O)c2ccc(Br)o2)n1`, for which the viability in test [1] was 108% (inactive); in test [2], 87.4% (inactive); in test [3], 71.9% (inactive); in test [4] (setting [7]) it was 83.3%; in test [4] (setting [8]), 71.9%. Also, in test [4] (H69AR cells + 2 uM doxorubicin), the differential viability (reversal) is -11.4% (inactive). In addition, the values for the inhibition in test [5] and in test [6] were -3.73% (inactive) and 5.27% (inactive), respectively.

Turning to `COc1ccc(OC)c(NC(=O)C2C3CC4OC(=O)C2C4C3)c1` (configuration not stated), the viability is 103% (inactive) in test [1]; 102% (inactive) in test [2]; 98.3% (inactive) in test [3]; 90% in test [4] (setting [7]); 98.3% in test [4] (setting [8]). In addition, in test [4] (H69AR cells + 2 uM doxorubicin), the differential viability (reversal) is 8.29% (inactive). The inhibition in test [5] is -6.89% (inactive); in test [6], -4% (inactive).

As for `NC(=O)C1CCN(C(=S)c2cccs2)CC1`, the viability in test [1] is 77% (inactive); in test [2], 102% (inactive); in test [3], 96.1% (inactive); in test [4] (setting [7]) it was 84.7%; in test [4] (setting [8]), 96.1%. In addition, the differential viability (reversal) in test [4] (H69AR cells + 2 uM doxorubicin) is 11.5% (inactive). Moreover, the inhibition in test [5] was -8.49% (inactive); in test [6], 3.39% (inactive).

With `CCOC(=O)CNC(=O)CSc1nc(N(C)C)nc(N2CCOCC2)n1`, the viability in test [1] is 88% (inactive); in test [2], 98.1% (inactive); in test [3], 89.2% (inactive); in test [4] (setting [7]), 87.1%; in test [4] (setting [8]) it was 89.2%. Also, in test [4] (H69AR cells + 2 uM doxorubicin), the differential viability (reversal) is 2.04% (inactive). Besides, the inhibition in test [5] was -9.86% (inactive); in test [6], 6.45% (inactive).

Turning to `COc1ccc(S(=O)(=O)Nc2ccccc2OC)cc1C`, the viability is 107% (inactive) in test [1]; 93.8% (inactive) in test [2]; 83.1% (inactive) in test [3]; 90.2% in test [4] (setting [7]); 83.1% in test [4] (setting [8]). Also, the differential viability (reversal) in test [4] (H69AR cells + 2 uM doxorubicin) is -7.08% (inactive). For the same compound, the values for the inhibition in test [5] and in test [6] were 0% (inactive) and 0.82% (inactive), respectively.
